TNAP act hiacc: increases human TNAP activity under high phosphate acceptor concentration; P05186; 200,000 tested, under 10 active; purified TNAP, CDP-star luminescence, 1 M DEA, 30 min; hits give high values; 0 = EDTA background, 1 = DMSO-only activity; activation factor at 20 µM;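 active means activation factor at least 2 at 20 µM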
Target sequence (P05186 whole entry, looked up): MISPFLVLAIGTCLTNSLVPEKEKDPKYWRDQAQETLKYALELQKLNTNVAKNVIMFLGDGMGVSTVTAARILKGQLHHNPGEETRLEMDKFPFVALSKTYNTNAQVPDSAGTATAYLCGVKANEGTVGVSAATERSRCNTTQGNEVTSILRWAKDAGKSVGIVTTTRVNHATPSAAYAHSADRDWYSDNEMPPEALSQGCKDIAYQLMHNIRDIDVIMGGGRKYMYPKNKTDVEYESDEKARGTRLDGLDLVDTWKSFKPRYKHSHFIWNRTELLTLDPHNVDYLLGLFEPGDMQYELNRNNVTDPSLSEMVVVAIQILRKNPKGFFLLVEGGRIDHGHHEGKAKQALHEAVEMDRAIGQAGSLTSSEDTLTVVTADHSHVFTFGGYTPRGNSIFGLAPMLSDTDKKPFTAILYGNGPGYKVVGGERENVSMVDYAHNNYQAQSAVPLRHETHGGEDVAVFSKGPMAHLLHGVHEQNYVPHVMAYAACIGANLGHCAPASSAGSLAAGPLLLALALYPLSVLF
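Dosing: 20 µM single point. System: human TNAP. Amount: TNAP 1/800 final. Incubation: 30 min, room temperature. Read-out: TNAP activation factor scaled between EDTA and DMSO control wells. Signal: luminescence from CDP-star hydrolysis. Medium: 1 M DEA, pH 9.8, Mg2+, Zn2+. Control set: EDTA negative control, DMSO positive control.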
Lmaj promast: Leishmania major promastigote growth inhibition. Leishmania major promastigotes, resazurin fluorescence viability. inhibition, % at 10 µM. 200,000 tested, 9% active; in the data active means inhibition above about 50%;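 further: promastigotes grown with compound for 44 hours at 28 °C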
TNAP inh hi DEA: inhibitors of human TNAP at high phosphate acceptor concentration. P05186. purified TNAP, CDP-star luminescence, 1 M DEA. inhibition, % at 20 µM. 200,000 tested, 0.03% active;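 active means over 50% inhibition of tissue-nonspecific alkaline phosphatase at 20 µM in the single-dose screen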;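 further: plate controls were DMSO wells for no effect and EDTA-quenched wells as full inhibition for full effect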
HCT116 PTEN-null: growth suppressors of cells with PTEN tumor suppressor deletion | HCT116 PTEN-null viability, CellTiter-Glo, 60 h; hits give low values | viability, % at 10 µM | 140,000 tested, 1.2% active;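 active means viability at or below a set limit, 4 SD under the median of all tested compounds, cut at about 3.7% in these data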;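 further: PTEN knockout HCT116 line with beta catenin targeted HCT116 as companion control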
TNAP inh noacc: TNAP (human) inhibition, acceptor-free conditions. purified TNAP, CDP-star luminescence, 30 min. 200,000 tested, 0.26% active. inhibition, % at 20 µM;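 active means tissue-nonspecific alkaline phosphatase inhibition above about 50% at 20 µM in the single-dose screen, limit read from the data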;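 further: 0% = DMSO negative control and 100% = EDTA positive control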
HCT116 bCat-KO: beta-catenin-lacking colon tumor cell growth suppression; HCT116 beta-catenin knockout viability, CellTiter-Glo, 60 h; hits give low values; AID 818; viability, % at 10 µM; 140,000 tested, 1.5% active;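 active means viability at or under a set limit, the compound median less 4 SD, cut at about 6% in these data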;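 further: 0% = Hyamine 1622 control at 20 µM and 100% = untreated cell control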
* marks the source's active call; other numbers are inactive results. Only some compounds are listed: those with a hit (about 9.6% of all), similar ones and a draw of the others.

For CCN(CC)CCNC(=S)Nc1ccc2nc3n(c(=O)c2c1)CCCCC3 the results were TNAP act hiacc 1, Lmaj promast 3.2, TNAP inh hi DEA -4.1 and TNAP inh noacc -1.2.
OCCC1CN(Cc2ccc3c(c2)CCO3)CCN1Cc1ccc(F)cc1 (stereo unspecified) was read as TNAP act hiacc 1.1, Lmaj promast 75.4*, TNAP inh hi DEA -6.6 and TNAP inh noacc -9.2.
`COc1ccc(-c2csc(NC(=O)c3ccc(OCC(=O)N4CCOCC4)c(OC)c3)n2)cc1OC` gave TNAP act hiacc 0.9, Lmaj promast 70.7*, TNAP inh hi DEA 7.2, HCT116 PTEN-null 17.1, TNAP inh noacc 3.6 and HCT116 bCat-KO 24.3.
COc1cc(NC(=O)Cc2cccs2)c(C(=O)O)cc1OC was read as TNAP act hiacc 1.1, Lmaj promast -5.0, TNAP inh hi DEA -8.7 and TNAP inh noacc -2.9.
For O=c1[nH]c(-c2ccccc2F)nc2c1sc(=S)n2Cc1ccccc1 the results were TNAP act hiacc 1, Lmaj promast 2.8, TNAP inh hi DEA -1.6, HCT116 PTEN-null 82.2, TNAP inh noacc 6.7 and HCT116 bCat-KO 84.3.
`O=C(NC(=S)Nc1ccccc1N1CCCCC1)c1cccs1` gave TNAP act hiacc 1, Lmaj promast 91.3*, TNAP inh hi DEA 0.2, HCT116 PTEN-null 71.9, TNAP inh noacc -8.3 and HCT116 bCat-KO 73.5.
For N#CC1=C(N)N=C(SCc2cccc3ccccc23)C(C(N)=O)C12CCCCC2 (stereo unspecified) the results were TNAP act hiacc 1, Lmaj promast 100.0*, TNAP inh hi DEA -1.8, HCT116 PTEN-null 39.7, TNAP inh noacc 1.2 and HCT116 bCat-KO 63.2.
For CCOC(=O)C(NC(=O)c1cccc(Cl)c1)(Nc1sc2c(c1C(N)=O)CCC2)C(F)(F)F (stereo unspecified) the results were TNAP act hiacc 1, Lmaj promast 26.1, TNAP inh hi DEA -3.4, HCT116 PTEN-null 84.0, TNAP inh noacc -14.9 and HCT116 bCat-KO 90.7.
CC(C)Cn1c(C(C)C)nc([N+](=O)[O-])c1S(=O)(=O)c1ccc(F)cc1 was read as TNAP act hiacc 1, Lmaj promast 95.6*, TNAP inh hi DEA 0.5, HCT116 PTEN-null 2.4*, TNAP inh noacc -7.6 and HCT116 bCat-KO 2.1*.
For CCO[C@@H]1OC(C(=O)O)=C[C@H](c2ccc(Br)cc2)[C@H]1CCCO the results were TNAP act hiacc 1.1, Lmaj promast 1.5, TNAP inh hi DEA -8.3 and TNAP inh noacc -4.2.
Screening Cc1ccc(C2=CC(C)(c3ccc(C)cc3)Nc3nc(C(F)(F)F)nn32)cc1 (stereo unspecified) returned TNAP act hiacc 1, Lmaj promast 38.6, TNAP inh hi DEA 1.6, HCT116 PTEN-null 48.7, TNAP inh noacc -5.4 and HCT116 bCat-KO 56.9.
For Cn1cc(CN2CCN(CCO)CC2)c(-c2ccc(Oc3ccccc3)cc2)n1 the results were TNAP act hiacc 1.1, Lmaj promast 51.0*, TNAP inh hi DEA -6.5 and TNAP inh noacc -3.9.
For CN=c1scc(-c2cccs2)n1/N=C/c1ccccc1O the results were TNAP act hiacc 1, Lmaj promast 85.7*, TNAP inh hi DEA 2.8, HCT116 PTEN-null 19.5, TNAP inh noacc 20.8 and HCT116 bCat-KO 19.4.
`O=C(CCS(=O)(=O)c1cc(Br)cc2c1N(C(=O)C1CC1)CC2)N1CCN(c2ccccn2)CC1` gave TNAP act hiacc 1, Lmaj promast 4.2, TNAP inh hi DEA -4.5 and TNAP inh noacc 5.4.
`O=C(/C=C/c1cccc([N+](=O)[O-])c1)N1CCOCC1` gave TNAP act hiacc 1, Lmaj promast 38.3, TNAP inh hi DEA -1.2, HCT116 PTEN-null 109.5, TNAP inh noacc -17.1 and HCT116 bCat-KO 97.0.
`O=c1[nH]c(CN2CCN(c3ccccc3)CC2)nc2scc(-c3ccccc3)c12` gave TNAP act hiacc 1.1, Lmaj promast 67.2*, TNAP inh hi DEA -5.6, HCT116 PTEN-null 31.6, TNAP inh noacc -10.4 and HCT116 bCat-KO 38.0.
Screening O=C(N/N=C/c1cccc(Br)c1)c1ccc(Br)cc1 returned TNAP act hiacc 1, Lmaj promast -5.0, TNAP inh hi DEA 0.4 and TNAP inh noacc -9.7.
O=C(c1cnn2c(C(F)(F)F)cc(-c3ccc4c(c3)OCO4)nc12)N1CCCCC1 was read as TNAP act hiacc 1.1, Lmaj promast 99.1*, TNAP inh hi DEA -8.5, HCT116 PTEN-null 85.7, TNAP inh noacc -12.1 and HCT116 bCat-KO 94.2.
Cc1cc([N+](=O)[O-])nn1CCCC(=O)Nc1sc2c(c1C(N)=O)CCCC2 was read as TNAP act hiacc 1, Lmaj promast 5.8, TNAP inh hi DEA -1.6, HCT116 PTEN-null 95.0, TNAP inh noacc -1.7 and HCT116 bCat-KO 84.4.
`CCC(=O)N1CCc2cc(S(=O)(=O)CCC(=O)Nc3ccc(C)cn3)ccc21` gave TNAP act hiacc 1.1, Lmaj promast -3.8, TNAP inh hi DEA -6.9 and TNAP inh noacc -5.7.
For Cc1oc2c(c1C(=O)c1ccccc1)C(=O)C(=O)c1ccccc1-2 the results were TNAP act hiacc 1, Lmaj promast 100.4*, TNAP inh hi DEA 2.5, HCT116 PTEN-null 1.5*, TNAP inh noacc -1.1 and HCT116 bCat-KO 1.2*.
Screening O=[N+]([O-])c1ccccc1OCCCNCc1ccccc1 returned TNAP act hiacc 1.1, Lmaj promast 97.8*, TNAP inh hi DEA -5.0 and TNAP inh noacc -3.8.
Screening CCOC(=O)c1sc(NC(=O)C(CC)Sc2nc3ccccc3[nH]2)nc1C (stereo unspecified) returned Lmaj promast 53.8*.
Cc1cccc(NC(=S)NC2CC3CCCC(C2)N3Cc2cccs2)c1C (stereo unspecified) was read as TNAP act hiacc 1, Lmaj promast 85.2*, TNAP inh hi DEA -4.8, HCT116 PTEN-null 26.6, TNAP inh noacc -32.3 and HCT116 bCat-KO 11.4.
O=C1CC(c2ccc(Cl)c([N+](=O)[O-])c2)c2ccc3ccccc3c2N1 (stereo unspecified) was read as TNAP act hiacc 1.1, Lmaj promast 99.6*, TNAP inh hi DEA -7.3, HCT116 PTEN-null 77.8, TNAP inh noacc 3.1 and HCT116 bCat-KO 76.1.
COc1ccccc1NC(=S)NC(NC(=O)CC(C)C)C(Cl)(Cl)Cl (stereo unspecified) was read as TNAP act hiacc 1.1, Lmaj promast -1.3, TNAP inh hi DEA -7.2 and TNAP inh noacc -10.6.
`O=[N+]([O-])c1cccc(-n2cccc2/C=N/Nc2nc(N3CCCCC3)nc(N3CCCCC3)n2)c1` gave TNAP act hiacc 1, Lmaj promast 36.1, TNAP inh hi DEA -0.9 and TNAP inh noacc -10.4.
Screening O=C(N/N=C/c1ccc(-c2ccccc2[N+](=O)[O-])o1)c1cncc(Br)c1 returned TNAP act hiacc 1, Lmaj promast 97.6*, TNAP inh hi DEA 3.5, HCT116 PTEN-null 83.3, TNAP inh noacc -1.3 and HCT116 bCat-KO 81.1.
`Cc1ccccc1NC(=O)C(Cl)=C(Cl)Cl` gave TNAP act hiacc 1.1, Lmaj promast 24.9, TNAP inh hi DEA -6.1 and TNAP inh noacc -9.3.

Screening results: PubChem BioAssay, several laboratories
